High-throughput results: PubChem, Sanford-Burnham Center for Chemical Genomics
SKN-1 block: C. elegans SKN-1 inhibition | C. elegans VP596 Pgst-4::GFP/RFP ratio, acrylamide-induced, 24 h | inhibition, % at 21.8 µM | 360,000 tested, 0.49% active;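 active = interference check ratio from 0.5 to 1.5 plus GFP to RFP signal ratio inhibition reaching or exceeding a fixed threshold, cut at about 30% in these data, passing the limit was not always enough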
eIF4H inh: inhibitors of RNA binding by human eIF4H. Q15056. eIF4H fluorescence polarization binding assay. inhibition, % at 35 µM. 290,000 tested, 0.94% active;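 note: calls also rest on retests at 20 µM and on dose response follow-up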
PABP polyA inh: PABP-poly(A) binding inhibition; P11940; inhibition, % at 35 µM; PABP-poly(A) RNA binding, fluorescence polarization; 290,000 tested, 1% active;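 note: calls also rest on retests at 20 µM and on dose response follow-up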
MT1-MMP act inh: MT1-MMP (human) activation inhibition. HT1080 RFP-PRO-GFP cells, GFP/RFP ratio fluorescence, overnight; percent of plate control window, DMSO zero. P50281. AID 651647. GFP/RFP ratio change, % at 20 µM. 360,000 tested, 0.061% active;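 active = GFP/RFP ratio change of at least 30% with cell ATP level not reduced by more than half and red fluorescence within 50% of control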
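Read-out: GFP/RFP fluorescence ratio; Test system: RFP-PRO-GFP reporter HT1080 cells; Compound dosing: single-point 20 µM compound, 1% DMSO; Times: overnight compound exposure at 37 °C.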
MLLE-PAM2 inh: inhibitors of microRNA-mediated deadenylation, human PABP1 MLLE binding | GST-MLLE / FITC-PAM2 fluorescence polarization | inhibition, % at 20 µM | 360,000 tested, 0.36% active | P11940; in the data active = inhibition above about 35%, passing the limit was not always enough;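 note: plate controls were DMSO wells with GST-MLLE for no effect and wells lacking GST-MLLE protein for full effect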
* marks the source's active call; other numbers are inactive results; ? = inconclusive; . = no result given; + = active, no number. An excerpt weighted towards active compounds, which were near 1.7% of everything screened. Unless noted, the rule behind the calls is not given here.

SMILES | SKN-1 block | eIF4H inh | PABP polyA inh | MT1-MMP act inh | MLLE-PAM2 inh
Cn1c(N)c(C(=O)COC(=O)c2cc(-c3ccco3)nc3ccccc23)c(=O)n(C)c1=O | 8.7 | ? | 21.2* | 0.9 | 6.2
CC(C)(C)c1ccc(C(=O)NCCCNC(=O)c2ccccn2)cc1 | 12.5 | -6.1 | 4.3 | 3.0 | 6.0
Cc1cc(C)c2nc(N3C(=O)C(O)=C(C(=O)c4ccco4)C3c3ccco3)sc2c1 (stereo not given) | 12.5 | 65.5* | 36.7 | 2.3 | 3.8
COc1ccc(-n2ncc3c2CC(C)(C)CC3NC(=O)CCN2CCCCC2=O)cc1 (stereo not given) | -9.1 | -1.2 | -0.9 | 2.5 | -0.7
O=C(O)c1ccccc1C(=O)NNc1cccc(Cl)n1 | 8.1 | -3.9 | 1.9 | -3.9 | 11.2
C[n+]1ccc(C(=O)Nc2ccccc2Cl)cc1 | 0.3 | 9.5 | 82.7* | -3.5 | -108.7
Nc1ccc(-c2nc3cc(N)ccc3s2)cc1 | -5.3 | 1.3 | 0.8 | 3.3 | -15.0
O=C(c1ccccc1)N1CC(COc2ccccc2)OC(c2cccnc2)O1 (stereo not given) | 0.6 | 63.3* | 76.8* | 0.6 | -7.2
CN(C)c1cc(Nc2ccc(O)cc2)c([N+](=O)[O-])c2nonc12 | 2.4 | -11.4 | 0.8 | 7.6 | 0.2
COc1ccc(/C(N)=N/OC(=O)c2ccco2)cc1 | 51.1* | 0.5 | -4.6 | 1.8 | 8.8
Cc1ccc(C(=O)Nc2cc(C(C)C)c(O)c(C(C)C)c2)cc1 | 1.5 | -3.7 | 0.2 | 7.6 | -6.7
CC(=O)[C@H]1[C@@H]2C(=O)N(c3cccc(Cl)c3)C(=O)[C@@H]2[C@H]2c3ccccc3C=CN21 | 0.1 | 62.0 | 55.5* | -19.8 | 23.0
CCC(=O)N1CCN(c2ccccc2NC(=S)NC(=O)c2cccc([N+](=O)[O-])c2)CC1 | -2.4 | -7.2 | 7.4 | 4.2 | 11.9
Cc1cc(C)c2ccc3c(C)c(C)nc3c2[nH]1 | 53.2* | 19.4 | 2.7 | -9.5 | 7.6
COc1ccc(C(=O)OCC(=O)Nc2ccc(F)cc2F)cc1OC | -1.9 | -2.7 | -5.2 | 1.4 | 4.2
CN(Cc1ccc2c(c1)CCCN2C)C(=O)[C@H]1O[C@@H](n2ccc(=O)[nH]c2=O)[C@H](O)[C@@H]1O | 16.8 | . | . | -4.2 | 47.1*
CNC(=S)N/N=C/c1ccc(-c2ccc(C(=O)O)cc2)o1 | 7.8 | 53.5* | 20.6* | -2.6 | 9.2
CCCCC1(C(=O)OCC)CC(CN2CCOCC2)OC1=O (stereo not given) | 15.9 | + | 87.9* | -8.6 | -7.4
O=C(C[C@H]1C/C=C\CC[C@H](Cc2ccc(F)cc2)C(=O)O[C@H](c2ccccc2)CNC1=O)N[C@H](CO)Cc1ccccc1 | -1.8 | . | . | -1.0 | -7.8
CCOC(=O)C(C)On1c(-c2ccccc2)nc2ccc([N+](=O)[O-])cc21 (stereo not given) | -0.6 | -2.6 | -0.2 | 2.0 | 14.5
Nc1cccn2c(-c3ccc(Cl)c(Cl)c3)cnc12 | 9.9 | 94.9* | 31.6* | -24.8 | -49.1
CCOC(=O)CC(=O)CSc1nc(N)c(C#N)c(-c2ccc(F)cc2)c1C#N | 6.2 | 62.3* | 64.0* | -2.9 | -3.2
CC(C)c1nc2c([nH]1)c(=O)n(C)c(=O)n2C | 10.5 | 54.4* | 5.0 | 3.4 | 0.9
CCc1cc(C(=O)c2ccccc2OC)c(N)s1 | -8.5 | -4.8 | -2.3 | 6.8 | 37.4*
FC(F)(F)c1ccc(-c2csc(-c3ccno3)n2)cc1 | 44.0* | -1.4 | -0.4 | -1.3 | 4.5
SMILES | SKN-1 block | eIF4H inh | PABP polyA inh | MT1-MMP act inh | MLLE-PAM2 inh
COC(=O)c1ccc(/C=C(/NC(=O)c2ccccc2)C(=O)N2CCOCC2)cc1 | 12.1 | 6.3 | -2.5 | 1.1 | -3.6
Cc1cc2cc(CNC(=S)Nc3ccc(OC(F)(F)F)cc3)ccc2n1C | 57.5* | 77.1 | -3.3 | 50.4 | 46.0*
CCOc1ccc(C2=Nn3c(CC)nnc3SC2)cc1 | 8.5 | . | . | 3.3 | 6.6
O=C1c2ccc3c4c(ccc(c24)C(=O)N1c1ccc2ccccc2c1)CC3 | 35.1* | -5.0 | -4.6 | -1.8 | -1.2
Cc1cc(NC(=O)c2ccccc2[N+](=O)[O-])ccc1Br | 2.5 | -6.7 | 15.2 | 3.4 | -0.9
COCCn1c(=NC(=O)c2ccc3c(c2)OCO3)c(C#N)cc2c(=O)n3cccc(C)c3nc21 | . | 3.0 | 12.6 | . | .
COc1cc(NC(=S)Nc2ccc(OC(F)F)cc2)cc(OC)c1 | -0.1 | -3.8 | -5.5 | 0.5 | 41.0*
CCN(CC)c1ncc(C#N)c(N)n1 | -1.0 | 4.4 | 29.8 | 4.8 | 4.8
Nc1[nH]c(=O)[nH]c(=O)c1N=Cc1ccccc1 | -14.8 | . | . | -10.8 | 68.4*
COc1cc2c(C#N)c(N3CCCCC3)nc(N)c2c(N)n1 | 11.2 | 90.9* | 101.5* | -12.1 | -12.4
O=C1c2ccccc2S(=O)(=O)N1CC(O)Cn1ccc2ccccc21 (stereo not given) | 26.5 | 88.4* | 96.9* | -29.3 | 79.0
CC1CN(C(=O)CCNC(=O)c2ccc(Br)cc2)CC(C)O1 (stereo not given) | 10.6 | . | . | 0.9 | 2.1
CCCCCCNC(=O)OC12CN(C(=O)OC(C)C)N(C(=O)OC(C)C)CC1(O)CN(S(=O)(=O)c1ccc(C)cc1)C2 (stereo not given) | -24.6 | . | . | -0.5 | -1.5
COCCN1CN(S(=O)(=O)c2ccccc2)c2nc3ccccc3nc21 | 12.0 | -14.0 | 1.4 | -0.2 | 37.4*
Cc1ccc(NS(=O)(=O)c2cccc(C(=O)OCC(=O)NCc3ccco3)c2)cc1 | 9.3 | 14.0 | 7.5 | 6.0 | -11.2
Cc1ccc2c(c1)C(=O)C(=O)N2Cc1ccc(Cl)cc1 | 9.2 | . | . | 1.3 | -2.1
COC(=O)c1cc(=O)nc(NN=Cc2ccc(C)cc2)s1 | 6.7 | . | . | 3.9 | -63.7
COc1ccc(NC(=O)C2Cc3c(-c4cccc(F)c4)ccnc3O2)cc1OC (stereo not given) | 3.7 | . | . | 7.9 | 11.3
CCOC(=O)N/N=C/C=C/c1ccccc1[N+](=O)[O-] | 4.1 | 11.2 | 4.8 | -0.1 | -13.2
Cc1cc(=O)oc2c(CN3CCCC3)c(O)c(Cl)cc12 | 23.7 | 61.1 | 45.6 | -1.0 | 12.0
Cc1cc(=O)[nH]c2c(C)c(N)ccc12 | -2.2 | -1.9 | 4.7 | 3.5 | 5.1
O=C(CSc1nnc(SCc2ccccc2)s1)N/N=C/C=C/c1ccco1 | 10.4 | 93.9* | 5.8 | -5.1 | -101.8
Cc1ccc(OCC(=O)Nc2ccc(S(=O)(=O)N3CCOCC3)cc2)c(Br)c1 | -11.1 | 2.5 | 8.8 | 7.4 | -2.0
COc1ccc2[nH]c3c(=O)n(CCCCC(=O)N4CCC(C(N)=O)CC4)c(=S)[nH]c3c2c1 | -0.6 | -1.6 | 5.3 | 14.0 | 51.1*
Nc1ccc(CSc2ccc(Cl)cc2)c(Cl)c1 | 45.1* | . | . | 4.2 | 0.8
COc1ccc(NC(=O)CNS(=O)(=O)c2ccc(Cl)cc2)cc1 | -0.5 | 2.6 | 10.5 | 4.3 | 13.6
CC(C)CNC(=O)C1(C)CCCN1C(=O)c1ccncc1 (stereo not given) | 0.4 | . | . | 0.1 | 1.2
CCOc1cc(CNCCSc2nnnn2C)cc(Br)c1OCc1ccccc1F | 39.1* | -4.5 | -2.2 | -2.1 | 7.5
CCc1nnc(NC(=O)CSc2ccc(-c3ccco3)nn2)s1 | 5.6 | 95.3* | + | 3.6 | -3.0
